EBV gp42 block: blocks Epstein-Barr virus glycoprotein 42 binding; Q1HVG2; Fluorescence polarization binding assay, mP read-out; inhibition, % (tested at 21.74 µM); 0.42% of 220,000 active; in the data active = inhibition above about 50%
Target sequence (Q1HVG2 whole entry, looked up): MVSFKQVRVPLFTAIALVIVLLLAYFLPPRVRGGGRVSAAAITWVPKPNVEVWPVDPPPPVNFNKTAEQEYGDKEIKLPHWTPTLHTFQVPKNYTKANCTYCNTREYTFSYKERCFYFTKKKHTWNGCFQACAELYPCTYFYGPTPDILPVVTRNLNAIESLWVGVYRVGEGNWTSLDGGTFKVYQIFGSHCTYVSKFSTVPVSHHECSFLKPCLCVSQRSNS
MEX-5 binding: C. elegans MEX-5 TCR-2 RNA binding activity; 0.38% of 300,000 active; activity score (negative = inhibition of binding), % at 10 µM; MEX-5/FITC-TCR2 RNA binding, fluorescence polarization; active compounds read low;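 active = inhibition past about -25% in most replicates, and total fluorescence under double the plate's negative control median, limit read from the data; inconclusive = replicates evenly split on the limit, or fluorescence at least double controls; inactive = too little inhibition in most replicates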;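 also: 0% = DMSO and -100% = 5 µM competing unlabeled TCR2 RNA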
IMP-1 inh: blocks Pseudomonas aeruginosa IMP-1 metallo-beta-lactamase | inhibition, % at 5.6 µM | 0.45% of 290,000 active | purified IMP-1, nitrocefin hydrolysis, epi-absorbance fluorescence;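 active = inhibition above the mean plus 3 SD of all compounds in the same screening run, cut at about 4.5% in these data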;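 also: 0% = IMP-1 with DMSO and 100% = DMSO wells lacking enzyme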
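System: purified IMP-1 / Input: IMP-1 dispensed at 0.2 nM / Medium: 50 mM HEPES pH 7.1, 50 µM ZnSO4, 0.05% Brij 35 / Timing: 15 min enzyme–compound preincubation, then 25 min nitrocefin reaction, 25 °C / Technique: plate fluorescence quenching by hydrolysis product, ex 480/em 530 nm / Repeats: singlicate testing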
Bcl-xL primary: Bcl-xL (human) inhibition; Q07817; GST-Bcl-xL / FITC-Bim BH3 peptide fluorescence polarization; inhibition, % at 10.9 µM; 0.7% of 320,000 active; AID 2129;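 active = inhibition above the mean of all tested compounds plus 3 SD, cutoff set per campaign, cut at about 30% in these data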;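 also: 0% = DMSO wells and 100% = unlabeled Bim-BH3 peptide competitor; inhibitors lower millipolarization by displacing the labeled peptide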
Target sequence (Q07817 whole entry, looked up): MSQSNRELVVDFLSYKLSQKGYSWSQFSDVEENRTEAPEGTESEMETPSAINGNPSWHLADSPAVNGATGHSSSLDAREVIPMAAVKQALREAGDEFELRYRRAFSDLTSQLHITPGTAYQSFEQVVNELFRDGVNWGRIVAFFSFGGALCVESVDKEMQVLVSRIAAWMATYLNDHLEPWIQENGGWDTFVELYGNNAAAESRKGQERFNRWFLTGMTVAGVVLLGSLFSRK
VIM-2 inh: blocks Pseudomonas aeruginosa VIM-2 metallo-beta-lactamase. purified VIM-2, nitrocefin hydrolysis, epi-absorbance fluorescence. inhibition, % at 5.6 µM. 0.89% of 290,000 active. AID 1527;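 active = inhibition above the mean of all tested compounds plus 3 SD, cutoff set per screening run, cut at about 7.5% in these data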;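 also: red hydrolysis product quenches plate fluorescence so inhibitors raise well fluorescence; 0% = enzyme with DMSO and 100% = DMSO without enzyme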
GLD-1 RNA inh: GLD-1-TGE RNA interaction inhibition (C. elegans). inhibition, % at 5.96 µM. AID 2280. Q17339. purified GLD-1 + fluorescein TGE RNA, fluorescence polarization. 0.44% of 320,000 active;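 active = percent inhibition above a per-plate cutoff, the plate mean of test compounds plus 3 SD, cut at about 30% in these data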;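 also: 0% = DMSO wells with GLD-1 and probe and 100% = wells lacking GLD-1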
GLD1 RNA confirm: confirmation of C. elegans GLD-1 TGE RNA binding inhibitors. inhibition, % at 5.96 µM. GLD-1/FL-TGE RNA fluorescence polarization, biochemical. shares compounds with GLD-1 RNA inh. 10% of 550 active. AID 2459;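 active = average inhibition across triplicates above the hit cutoff set in the primary screen, cut at about 32% in these data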;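 also: 0% = GLD-1 with RNA probe and DMSO and 100% = wells lacking GLD-1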
An asterisk follows results filed as active; u = inconclusive; x = not tested or not shown; + = active, no number. Sampled rows, rich in hits. Any-hit rate of the full collection: about 2.2%.

SMILES	EBV gp42 block	MEX-5 binding	IMP-1 inh	Bcl-xL primary	VIM-2 inh	GLD-1 RNA inh	GLD1 RNA confirm
CCc1ccc2c(CN(C)Cc3ccccc3OC)cc(=O)oc2c1	x	-2	1	1	-2	5	x
CCOC(=O)C1=C(COC(=O)c2ccc3ccccc3c2O)NC(=O)NC1C (stereo not drawn)	x	x	x	61*	x	46*	1
CCOC(=O)CC1=C(C(=O)OCC)C(c2ccc(OC)cc2OC)C(C#N)=C(N)O1 (stereo not drawn)	1	-9	-1	39*	-1	35*	10
Cc1cc(C=C2C(=O)CCCC2=O)c(C)n1-c1ccccc1	-3	1	0	19	-1	5	x
Cc1nnc2c3ccccc3c(-c3cccc4ccccc34)nn12	-27	x	-5	x	2	x	x
CCOc1ccc(CNC(=O)Cn2ccc3cc(S(=O)(=O)N4CCCC4)ccc32)cc1	x	-1	-2	8	-2	-2	x
O=C(NCCN1CCN(c2ccccc2)CC1)c1cccn2c(=O)c3ccccc3nc12	9	-1	-3	5	3	2	x
NC(=O)c1ccccc1NC(=O)/C=C/c1ccc(Cl)cc1	-10	-1	-1	1	1	56*	-5
O=C(CN1C(=O)S/C(=C\c2ccc(Cl)cc2)C1=O)NC1C=CS(=O)(=O)C1 (stereo not drawn)	x	-3	1	3	0	4	x
Cc1ccccc1C(=O)N=c1c(C#N)cc2c(=O)n3cccc(C)c3nc2n1Cc1ccco1	-98	0	-2	19	0	10	x
Cc1oc(/N=C/c2ccc3c(c2)OCO3)c(C#N)c1C	1	-3	-4	16	-4	36*	-3
COC(=O)c1c(-c2ccc(F)cc2)csc1NC(=O)c1ccco1	-1	2	-2	-3	-1	0	x
O=C(NC12CC3CC(CC(C3)C1)C2)c1cnccn1	14	-2	-3	42*	-4	34*	-10
CCN(CC)S(=O)(=O)c1ccc(N2CCCC2)c(NS(=O)(=O)c2ccc(F)cc2)c1	-10	2	-2	5	-2	34*	57*
CCCn1c(/N=C/c2c[nH]c3ccccc23)nc2ccccc21	5	1	-3	80*	-1	40*	1
COc1ccc(OC)c(C(=O)N(C)C2CCCN(Cc3ccccc3F)C2)c1 (stereo not drawn)	x	1	-2	7	0	39*	1
CCN(C(=O)CN1C(=O)NC2(CCc3ccccc32)C1=O)C1CCS(=O)(=O)C1 (stereo not drawn)	x	x	x	10	x	9	x
Cc1cc(C)c(C(=O)COC(=O)Cn2c(C)csc2=O)cc1C	x	-3	-4	4	-2	-3	x
O=C(O)c1cccc(Nc2ccncc2[N+](=O)[O-])c1	x	-1	-2	2	-2	3	x
Cc1ccnc(Nc2nc(-c3ccc(Cl)cc3)cs2)c1	x	2	0	23	-2	32*	-4
CC1c2cccn2CCN1S(=O)(=O)c1ccc(F)cc1 (stereo not drawn)	x	x	x	8	x	1	x
Cc1cccc(C(=O)NC(=S)Nc2ccc(S(=O)(=O)N3CCCCC3)cc2)c1	7	-2	-4	4	-3	3	x
CCOC(=O)C1=C(O)c2ccccc2C(=O)/C1=C\c1ccc(CC)cc1	-10	4	0	24	2	38*	-3
Cc1cccn2c(=O)c3cc(C#N)c(=NC(=O)c4ccncc4)n(CCCOC(C)C)c3nc12	37	32	-2	73*	-2	44*	28
O=C(O)Cn1c2c(c3ccccc31)CCCC2	9	-11	-2	39*	-1	33*	25
SMILES	EBV gp42 block	MEX-5 binding	IMP-1 inh	Bcl-xL primary	VIM-2 inh	GLD-1 RNA inh	GLD1 RNA confirm
CCOC(=O)c1cc2c(ccn2C)n1CC(=O)N1CCN(c2cccc(C(F)(F)F)c2)CC1	8	0	1	2	2	40*	47*
CC(NC(=O)CCc1ccccc1)c1ccc2c(c1)OCO2 (stereo not drawn)	x	-1	-2	0	1	-11	x
COc1cccc(NC(=S)N(CCc2c(C)[nH]c3ccc(C)cc23)Cc2cccs2)c1	-18	-5	-1	-2	1	2	x
COc1cc(/C=C2\SC(=S)N(NC(=O)c3ccccc3O)C2=O)ccc1O	x	27	-8	0	-4	-25	x
CCc1cc(C(=O)OC)c(NC(=O)CC2Nc3cc(C)c(C)cc3NC2=O)s1 (stereo not drawn)	-32	-12	-2	-6	-1	-3	x
CN(C(=O)CN1C(=O)c2cccc(N)c2C1=O)C1CCCCC1	x	x	x	61*	x	45*	49*
O=C(O)C(F)=C(c1ccccc1)c1ccccc1	x	1	x	3	x	-1	x
COc1ccc(OC)c(Nc2cc3ccccc3c(=O)[nH]2)c1	x	-8	x	7	x	42*	4
O=C1c2ccccc2/C(=C\C#Cc2ccccn2)N1c1ccccc1	x	x	x	x	x	4	x
CN(C)Cc1c(C(=O)N/N=C/c2ccco2)nnn1-c1nonc1N	x	-1	-4	0	-1	-1	x
CCOC(=O)C1C(c2ccc3c(c2)OCO3)NC(=O)NC1(O)C(F)(F)F (stereo not drawn)	-23	-2	-3	60*	2	33*	-10
CCOC(=O)C1=C2NC(=O)c3ccccc3N2C(=O)C1	-8	-31*	0	48*	-2	52*	4
Cc1ccc(S(=O)(=O)N(C)Cc2ccc(C(=O)N/N=C3\CCCC(=O)C3)cc2)cc1	-19	-4	-1	2	0	49*	3
CCOc1ccc(N2C(=O)S/C(=C\c3ccc(O)c(OCC)c3)C2=O)cc1	-6	0	-4	-2	-2	-52	x
CCOc1ccc(CCNC(=O)C2CC=CCC2C(=O)OC(C)C)cc1OCC (stereo not drawn)	x	0	-3	1	-1	-2	x
CC1=Nc2ccc(C)c3nc(C)cc(c23)N1c1ccc(C)cc1	-16	0	-2	3	2	-5	x
NC(=O)/C(=C/c1ccco1)C(N)=S	-5	-1	-1	86*	-1	50*	-5
CCOC(=O)CC1=C(C(=O)OCC)C(c2ccc(C)o2)C(C#N)=C(N)O1 (stereo not drawn)	-6	-19	1	37*	-3	34*	7
CNc1nnc(Sc2ncccc2[N+](=O)[O-])s1	-8	-2	-3	64*	-2	40*	-2
COc1ccc(CN2CC(=O)N3[C@H]4c5ccccc5OC[C@@H]4[C@H](c4ccccc4)[C@]3(C)C2=O)cc1	x	x	x	20	x	45*	4

Bioassay records: PubChem BioAssay, several laboratories
